Laboratory results published in publication PMC3461162 (British Journal of Cancer, 2012).
Several values for one entry are separate records, joined by “and”; a condition that tells them apart may be missing. Equal values may be shown once.

Assay: Phase I dose-escalation safety and tolerability: adverse events, DLTs, MTD
Assay type: in vivo, human
Procedure, shortened: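 Multicentre, open-label, dose-escalation study. A single oral dose on day 1 was followed one week later by continuous twice-daily dosing, starting at 10 mg. The first three cohorts got solution, later cohorts tablets. AEs were graded by CTC v3.0 from consent to 30 days after stopping. DLT: a CTC grade 3 AE, or a laboratory abnormality with clinical signs, within 42 days (extended from 35). MTD: last dose below the non-tolerated dose.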

[1] = 10 mg BID solution (n=5), CTCAE grade 1–2
[2] = 10 mg BID solution (n=5), CTCAE grade ⩾3
[3] = 20 mg BID solution (n=3), CTCAE grade 1–2
[4] = 20 mg BID solution (n=3), CTCAE grade ⩾3
[5] = 40 mg BID solution (n=6), CTCAE grade 1–2
[6] = 40 mg BID solution (n=6), CTCAE grade ⩾3
[7] = 40 mg BID tablet (n=7), CTCAE grade 1–2
[8] = 40 mg BID tablet (n=7), CTCAE grade ⩾3
[9] = 60 mg BID tablet (n=7), CTCAE grade 1–2
[10] = 60 mg BID tablet (n=7), CTCAE grade ⩾3
[11] = 90 mg BID tablet (n=11), CTCAE grade 1–2
[12] = 90 mg BID tablet (n=11), CTCAE grade ⩾3
[13] = 120 mg BID tablet (n=10), CTCAE grade 1–2
[14] = 120 mg BID tablet (n=10), CTCAE grade ⩾3
[15] = CTCAE grade 3, all cohorts, a patient may have experienced more than one DLT
[16] = Total (n=49), Any grade occurring in cycle 1/2

COc1ccc(-c2ccc3c(N4CCOC[C@@H]4C)nc(N4CCOC[C@@H]4C)nc3n2)cc1CO [AZD8055]
Fatigue: patients with AZD8055-related AE, n (%) [1]: 1 (20) % | Hyperglycaemia: patients with AZD8055-related AE, n (%) [1]: 0% | Increased ALT: patients with AZD8055-related AE, n (%) [1]: 1 (20) % | Increased AST: patients with AZD8055-related AE, n (%) [1]: 1 (20) % | Increased GGT: patients with AZD8055-related AE, n (%) [1]: 0% | Nausea: patients with AZD8055-related AE, n (%) [1]: 2 (40) % | Stomatitis: patients with AZD8055-related AE, n (%) [1]: 0% | Fatigue: patients with AZD8055-related AE, n (%) [2]: 0% | Hyperglycaemia: patients with AZD8055-related AE, n (%) [2]: 0% | Increased ALT: patients with AZD8055-related AE, n (%) [2]: 0% | Increased AST: patients with AZD8055-related AE, n (%) [2]: 0% | Increased GGT: patients with AZD8055-related AE, n (%) [2]: 0% | Nausea: patients with AZD8055-related AE, n (%) [2]: 0% | Stomatitis: patients with AZD8055-related AE, n (%) [2]: 0% | Fatigue: patients with AZD8055-related AE, n (%) [3]: 0% | Hyperglycaemia: patients with AZD8055-related AE, n (%) [3]: 0% | Increased ALT: patients with AZD8055-related AE, n (%) [3]: 0% | Increased AST: patients with AZD8055-related AE, n (%) [3]: 0% | Increased GGT: patients with AZD8055-related AE, n (%) [3]: 0% | Nausea: patients with AZD8055-related AE, n (%) [3]: 1 (33) % | Stomatitis: patients with AZD8055-related AE, n (%) [3]: 1 (33) % | Fatigue: patients with AZD8055-related AE, n (%) [4]: 0% | Hyperglycaemia: patients with AZD8055-related AE, n (%) [4]: 0% | Increased ALT: patients with AZD8055-related AE, n (%) [4]: 1 (33) % | Increased AST: patients with AZD8055-related AE, n (%) [4]: 1 (33) % | Increased GGT: patients with AZD8055-related AE, n (%) [4]: 0% | Nausea: patients with AZD8055-related AE, n (%) [4]: 0% | Stomatitis: patients with AZD8055-related AE, n (%) [4]: 0% | Patients with DLT (grade 3 rise in transaminases) (40 mg BID solution): 1 | Fatigue: patients with AZD8055-related AE, n (%) [5]: 2 (33) % | Hyperglycaemia: patients with AZD8055-related AE, n (%) [5]: 0% | Increased ALT: patients with AZD8055-related AE, n (%) [5]: 0% | Increased AST: patients with AZD8055-related AE, n (%) [5]: 0% | Increased GGT: patients with AZD8055-related AE, n (%) [5]: 1 (17) % | Nausea: patients with AZD8055-related AE, n (%) [5]: 0% | Stomatitis: patients with AZD8055-related AE, n (%) [5]: 1 (17) % | Fatigue: patients with AZD8055-related AE, n (%) [6]: 0% | Hyperglycaemia: patients with AZD8055-related AE, n (%) [6]: 0% | Increased ALT: patients with AZD8055-related AE, n (%) [6]: 1 (17) % | Increased AST: patients with AZD8055-related AE, n (%) [6]: 1 (17) % | Increased GGT: patients with AZD8055-related AE, n (%) [6]: 0% | Nausea: patients with AZD8055-related AE, n (%) [6]: 0% | Stomatitis: patients with AZD8055-related AE, n (%) [6]: 0% | Fatigue: patients with AZD8055-related AE, n (%) [7]: 1 (14) % | Hyperglycaemia: patients with AZD8055-related AE, n (%) [7]: 1 (14) % | Increased ALT: patients with AZD8055-related AE, n (%) [7]: 0% | Increased AST: patients with AZD8055-related AE, n (%) [7]: 0% | Increased GGT: patients with AZD8055-related AE, n (%) [7]: 0% | Nausea: patients with AZD8055-related AE, n (%) [7]: 1 (14) % | Stomatitis: patients with AZD8055-related AE, n (%) [7]: 0% | Fatigue: patients with AZD8055-related AE, n (%) [8]: 0% | Hyperglycaemia: patients with AZD8055-related AE, n (%) [8]: 0% | Increased ALT: patients with AZD8055-related AE, n (%) [8]: 1 (14) % | Increased AST: patients with AZD8055-related AE, n (%) [8]: 0% | Increased GGT: patients with AZD8055-related AE, n (%) [8]: 0% | Nausea: patients with AZD8055-related AE, n (%) [8]: 0% | Stomatitis: patients with AZD8055-related AE, n (%) [8]: 0% | Fatigue: patients with AZD8055-related AE, n (%) [9]: 1 (14) % | Hyperglycaemia: patients with AZD8055-related AE, n (%) [9]: 0% | Increased ALT: patients with AZD8055-related AE, n (%) [9]: 1 (14) % | Increased AST: patients with AZD8055-related AE, n (%) [9]: 1 (14) % | Increased GGT: patients with AZD8055-related AE, n (%) [9]: 1 (14) % | Nausea: patients with AZD8055-related AE, n (%) [9]: 0% | Stomatitis: patients with AZD8055-related AE, n (%) [9]: 0% | Fatigue: patients with AZD8055-related AE, n (%) [10]: 0% | Hyperglycaemia: patients with AZD8055-related AE, n (%) [10]: 0% | Increased ALT: patients with AZD8055-related AE, n (%) [10]: 0% | Increased AST: patients with AZD8055-related AE, n (%) [10]: 1 (14) % | Increased GGT: patients with AZD8055-related AE, n (%) [10]: 1 (14) % | Nausea: patients with AZD8055-related AE, n (%) [10]: 0% | Stomatitis: patients with AZD8055-related AE, n (%) [10]: 0% | Patients with DLT (grade 3 rise in transaminases) (90 mg BID tablet): 1 and 1/9 | Fatigue: patients with AZD8055-related AE, n (%) [11]: 1 (9) % | Hyperglycaemia: patients with AZD8055-related AE, n (%) [11]: 3 (27) % | Increased ALT: patients with AZD8055-related AE, n (%) [11]: 2 (18) % | Increased AST: patients with AZD8055-related AE, n (%) [11]: 1 (9) % | Increased GGT: patients with AZD8055-related AE, n (%) [11]: 0% | Nausea: patients with AZD8055-related AE, n (%) [11]: 2 (18) % | Stomatitis: patients with AZD8055-related AE, n (%) [11]: 2 (18) % | Fatigue: patients with AZD8055-related AE, n (%) [12]: 0% | Hyperglycaemia: patients with AZD8055-related AE, n (%) [12]: 0% | Increased ALT: patients with AZD8055-related AE, n (%) [12]: 1 (9) % | Increased AST: patients with AZD8055-related AE, n (%) [12]: 2 (18) % | Increased GGT: patients with AZD8055-related AE, n (%) [12]: 1 (9) % | Nausea: patients with AZD8055-related AE, n (%) [12]: 0% | Stomatitis: patients with AZD8055-related AE, n (%) [12]: 0% | Patients with DLT (grade 3 rise in transaminases) (120 mg BID cohort, patients evaluable for DLT): 3 and 3/9 | Fatigue: patients with AZD8055-related AE, n (%) [13]: 2 (20) % | Hyperglycaemia: patients with AZD8055-related AE, n (%) [13]: 2 (20) % | Increased ALT: patients with AZD8055-related AE, n (%) [13]: 1 (10) % | Increased AST: patients with AZD8055-related AE, n (%) [13]: 1 (10) % | Increased GGT: patients with AZD8055-related AE, n (%) [13]: 1 (10) % | Nausea: patients with AZD8055-related AE, n (%) [13]: 1 (10) % | Stomatitis: patients with AZD8055-related AE, n (%) [13]: 2 (20) % | Fatigue: patients with AZD8055-related AE, n (%) [14]: 0% | Hyperglycaemia: patients with AZD8055-related AE, n (%) [14]: 0% | Increased ALT: patients with AZD8055-related AE, n (%) [14]: 2 (20) % | Increased AST: patients with AZD8055-related AE, n (%) [14]: 2 (20) % | Increased GGT: patients with AZD8055-related AE, n (%) [14]: 0% | Nausea: patients with AZD8055-related AE, n (%) [14]: 0% | Stomatitis: patients with AZD8055-related AE, n (%) [14]: 0% | Non-tolerated dose (BID, DLTs in 3/9 evaluable patients): 120 mg | DLTs: Increased ALT, Total (%) [15]: 3 (6) % | DLTs: Increased AST, Total (%) [15]: 3 (6) % | Fatigue: patients with AZD8055-related AE, n (%) [16]: 8 (16) % | Hyperglycaemia: patients with AZD8055-related AE, n (%) [16]: 6 (12) % | Increased ALT: patients with AZD8055-related AE, n (%) [16]: 11 (22) % | Increased AST: patients with AZD8055-related AE, n (%) [16]: 11 (22) % | Increased GGT: patients with AZD8055-related AE, n (%) [16]: 5 (10) % | Nausea: patients with AZD8055-related AE, n (%) [16]: 7 (14) % | Stomatitis: patients with AZD8055-related AE, n (%) [16]: 6 (12) % | Fatigue: patients with AZD8055-related AE, n (%) (Total (n=49), CTCAE grade 1–2): 8 (16) % | Hyperglycaemia: patients with AZD8055-related AE, n (%) (Total (n=49), CTCAE grade 1–2): 6 (12) % | Increased ALT: patients with AZD8055-related AE, n (%) (Total (n=49), CTCAE grade 1–2): 5 (10) % | Increased AST: patients with AZD8055-related AE, n (%) (Total (n=49), CTCAE grade 1–2): 4 (8) % | Increased GGT: patients with AZD8055-related AE, n (%) (Total (n=49), CTCAE grade 1–2): 3 (6) % | Nausea: patients with AZD8055-related AE, n (%) (Total (n=49), CTCAE grade 1–2): 7 (14) % | Stomatitis: patients with AZD8055-related AE, n (%) (Total (n=49), CTCAE grade 1–2): 6 (12) % | Fatigue: patients with AZD8055-related AE, n (%) (Total (n=49), CTCAE grade ⩾3): 0% | Hyperglycaemia: patients with AZD8055-related AE, n (%) (Total (n=49), CTCAE grade ⩾3): 0% | Increased ALT: patients with AZD8055-related AE, n (%) (Total (n=49), CTCAE grade ⩾3): 6 (12) % | Increased AST: patients with AZD8055-related AE, n (%) (Total (n=49), CTCAE grade ⩾3): 7 (14) % | Increased GGT: patients with AZD8055-related AE, n (%) (Total (n=49), CTCAE grade ⩾3): 2 (4) % | Nausea: patients with AZD8055-related AE, n (%) (Total (n=49), CTCAE grade ⩾3): 0% | Stomatitis: patients with AZD8055-related AE, n (%) (Total (n=49), CTCAE grade ⩾3): 0% | Fatigue, AE assessed to be related to AZD8055, frequency (all patients (n=49)): 16% | Maximum tolerated dose (MTD) (oral, patients with advanced solid tumours or lymphomas): 90 mg BID | Patients requiring dose reductions as a result of increased transaminases, assessed to be AZD8055-related (three patients, one each in the 60, 90 and 120 mg BID tablet groups): 6% | Patients with a dose interruption (within cycles 1 and 2, 11 patients, 7 because of an AE): 22%
